Assay results as given in ChEMBL document CHEMBL1128245, “Dual-acting thromboxane receptor antagonist/synthase inhibitors: synthesis and biological properties of [2-substituted-4-(3-pyridyl)-1,3-dioxan-5-yl] alkenoic acids” (J Med Chem, 1995).

Key:
Rattus norvegicus [1] = assay: Ex vivo TXA2 ([…]) antagonist activity was determined for U-46,619 induced aggregation (dose ratio) after 3 hr of oral dosing (1 mg/kg) in the rat; assay type: functional
In short: (§1)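 Conscious rats (n = 6) dosed by oral gavage, then anesthetized and bled from the abdominal aorta at 1, 3 or 5 h. Platelet-rich plasma aggregated with U46619 before and after dosing to give a U46619 dose ratio. ">" values mark the maximum dose ratio achievable at the top U46619 concentration (1 × 10^-4 M).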

Canis familiaris [2] = assay: Ex vivo TXA2 ([…]) antagonist activity was determined for U-46,619 induced aggregation (dose ratio) after 8 hr of oral dosing (10 mg/kg) in the dog; assay type: functional, Canis lupus familiaris
In short: (§2)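 Dogs (n = 4) dosed orally, blood sampled at 2, 5, 8 and 24 h. Platelet-rich plasma aggregated with U46619 plus a predetermined threshold ADP concentration (about 0.4–1.2 × 10^-6 M), compared before vs after dosing to give a U46619 dose ratio. ">" marks the maximum achievable ratio at top U46619 (1 × 10^-4 M).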

Rattus norvegicus [3] = assay: Ex vivo TXA2 ([…]) antagonist activity was determined for U-46,619 induced aggregation (dose ratio) after 5 hr of oral dosing (1 mg/kg) in the rat; assay type: functional; in short: as §1
Rattus norvegicus [4] = assay: Ex vivo […] (TXA2 synthase) inhibitory activity after 3 hr of oral dosing (5 mg/kg) in the rat; assay type: functional
In short: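 Conscious rats (n = 6) were gavaged with compound, then anesthetized, and blood was drawn from the abdominal aorta at 1, 3 and 5 h after dosing. A blood aliquot was stimulated with collagen and the TXB2 formed was measured by radioimmunoassay. Results are expressed as % inhibition of TXA2 synthase activity (±SEM).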

Canis familiaris [5] = assay: Ex vivo TXA2 ([…]) antagonist activity was determined for U-46,619 induced aggregation (dose ratio) after 5 hr of oral dosing (3 mg/kg) in the dog; assay type: functional, Canis lupus familiaris; in short: as §2
Rattus norvegicus [6] = assay: Ex vivo TXA2 ([…]) antagonist activity was determined for U-46,619 induced aggregation (dose ratio) after 1 hr of oral dosing (10 mg/kg) in the rat; assay type: functional; in short: as §1
Canis familiaris [7] = assay: Ex vivo TXA2 ([…]) antagonist activity was determined for U-46,619 induced aggregation (dose ratio) after 5 hr of oral dosing (1 mg/kg) in the dog; assay type: functional, Canis lupus familiaris; in short: as §2
Rattus norvegicus [8] = assay: Ex vivo […] (TXA2 synthase) inhibitory activity after 3 hr of oral dosing (3 mg/kg) in the rat; assay type: functional
In short: (§3)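 Rats (n = 6) gavaged, anesthetized, aortic blood taken at 1, 3 or 5 h after dosing. A blood aliquot was challenged with collagen and TXB2 measured by radioimmunoassay; expressed as % inhibition of TXA2 synthase (±SEM).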

Rattus norvegicus [9] = assay: Ex vivo […] (TXA2 synthase) inhibitory activity after 5 hr of oral dosing (3 mg/kg) in the rat; assay type: functional; in short: as §3
Rattus norvegicus [10] = assay: Ex vivo […] (TXA2 synthase) inhibitory activity after 1 hr of oral dosing (10 mg/kg) in the rat; assay type: functional; in short: as §3
Canis familiaris [11] = assay: Ex vivo TXA2 ([…]) antagonist activity was determined for U-46,619 induced aggregation (dose ratio) after 8 hr of oral dosing (3 mg/kg) in the dog; assay type: functional, Canis lupus familiaris; in short: as §2
Rattus norvegicus [12] = assay: Ex vivo TXA2 ([…]) antagonist activity was determined for U-46,619 induced aggregation (dose ratio) after 1 hr of oral dosing (3 mg/kg) in the rat; assay type: functional; in short: as §1
Rattus norvegicus [13] = assay: Ex vivo TXA2 ([…]) antagonist activity was determined for U-46,619 induced aggregation (dose ratio) after 3 hr of oral dosing (10 mg/kg) in the rat; assay type: functional; in short: as §1
Canis familiaris [14] = assay: Ex vivo TXA2 ([…]) antagonist activity was determined for U-46,619 induced aggregation (dose ratio) after 5 hr of oral dosing (10 mg/kg) in the dog; assay type: functional, Canis lupus familiaris; in short: as §2
Rattus norvegicus [15] = assay: Ex vivo […] (TXA2 synthase) inhibitory activity after 5 hr of oral dosing (10 mg/kg) in the rat; assay type: functional; in short: as §3
Rattus norvegicus [16] = assay: Ex vivo TXA2 ([…]) antagonist activity was determined for U-46,619 induced aggregation (dose ratio) after 5 hr of oral dosing (10 mg/kg) in the rat; assay type: functional; in short: as §1
Rattus norvegicus [17] = assay: Ex vivo TXA2 ([…]) antagonist activity was determined for U-46,619 induced aggregation (dose ratio) after 5 hr of oral dosing (3 mg/kg) in the rat; assay type: functional; in short: as §1
Rattus norvegicus [18] = assay: Ex vivo […] (TXA2 synthase) inhibitory activity after 3 hr of oral dosing (10 mg/kg) in the rat; assay type: functional; in short: as §3
Canis familiaris [19] = assay: Ex vivo TXA2 ([…]) antagonist activity was determined for U-46,619 induced aggregation (dose ratio) after 2 hr of oral dosing (10 mg/kg) in the dog; assay type: functional, Canis lupus familiaris; in short: as §2
Canis familiaris [20] = assay: Ex vivo TXA2 ([…]) antagonist activity was determined for U-46,619 induced aggregation (dose ratio) after 2 hr of oral dosing (3 mg/kg) in the dog; assay type: functional, Canis lupus familiaris; in short: as §2
Rattus norvegicus [21] = assay: Ex vivo TXA2 ([…]) antagonist activity was determined for U-46,619 induced aggregation (dose ratio) after 5 hr of oral dosing (5 mg/kg) in the rat; assay type: functional; in short: as §1
Thromboxane-A synthase = biological target: T1, Thromboxane-A synthase (Homo sapiens, UniProt P24557); assay: In vitro Inhibition of thromboxane synthase from human blood platelet microsomes
T1 sequence (P24557 whole entry): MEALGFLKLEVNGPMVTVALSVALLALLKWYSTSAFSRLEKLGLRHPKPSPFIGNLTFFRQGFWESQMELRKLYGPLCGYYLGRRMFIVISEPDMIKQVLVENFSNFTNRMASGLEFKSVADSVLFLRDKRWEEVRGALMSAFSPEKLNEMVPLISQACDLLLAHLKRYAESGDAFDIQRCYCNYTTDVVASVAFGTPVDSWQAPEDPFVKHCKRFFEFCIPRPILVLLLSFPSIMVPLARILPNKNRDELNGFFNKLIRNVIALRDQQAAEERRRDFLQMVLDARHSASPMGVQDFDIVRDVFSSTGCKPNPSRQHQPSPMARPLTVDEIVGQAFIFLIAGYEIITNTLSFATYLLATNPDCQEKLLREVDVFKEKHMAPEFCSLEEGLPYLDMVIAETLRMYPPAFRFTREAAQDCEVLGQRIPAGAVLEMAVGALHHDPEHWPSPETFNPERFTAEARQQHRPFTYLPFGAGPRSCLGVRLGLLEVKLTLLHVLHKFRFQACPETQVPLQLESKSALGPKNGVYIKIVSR
In short: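 Human blood platelet microsomes incubated with [1-14C]arachidonic acid with or without inhibitor. Conversion to labeled thromboxane B2 quantified radiochromatographically. n = 2.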

Rattus norvegicus [22] = assay: Ex vivo TXA2 ([…]) antagonist activity was determined for U-46,619 induced aggregation (dose ratio) after 1 hr of oral dosing (5 mg/kg) in the rat; assay type: functional; in short: as §1
Canis familiaris [23] = assay: Ex vivo TXA2 ([…]) antagonist activity was determined for U-46,619 induced aggregation (dose ratio) after 24 hr of oral dosing (3 mg/kg) in the dog; assay type: functional, Canis lupus familiaris; in short: as §2
Rattus norvegicus [24] = assay: Ex vivo TXA2 ([…]) antagonist activity was determined for U-46,619 induced aggregation (dose ratio) after 3 hr of oral dosing (5 mg/kg) in the rat; assay type: functional; in short: as §1
Homo sapiens = species: Homo sapiens; assay: In vitro inhibition of U-46,619-induced aggregation of unwashed human platelets.; assay type: functional
In short: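 Citrated (3.2%) human venous blood spun at 200g for 10 min. Platelet-rich plasma aggregated with U46619 with or without several antagonist concentrations.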

## Cc1ccc(OC(C)(C)C2OCC(C/C=C\CCC(=O)O)C(c3cccnc3)O2)c([N+](=O)[O-])c1 (stereo in doubt; 7x)
Rattus norvegicus [1]
  Antagonist activity: >27
Canis familiaris [2]
  Antagonist activity: >522
Rattus norvegicus [3]
  Antagonist activity: >9
Rattus norvegicus [4]
  Inhibition: 89.2%
Canis familiaris [5]
  Antagonist activity: >321
Rattus norvegicus [6]
  Antagonist activity: >113
Canis familiaris [7]
  Antagonist activity: >506
Rattus norvegicus [8]
  Inhibition: 82.5%
Rattus norvegicus [9]
  Inhibition: 68.3%
Rattus norvegicus [10]
  Inhibition: 95.6%
Canis familiaris [11]
  Antagonist activity: >321
Rattus norvegicus [12]
  Antagonist activity: >34
Rattus norvegicus [13]
  Antagonist activity: >71
Canis familiaris [14]
  Antagonist activity: >522
Rattus norvegicus [15]
  Inhibition: 89%
Rattus norvegicus [16]
  Antagonist activity: >92
Rattus norvegicus [17]
  Antagonist activity: >21
Rattus norvegicus [18]
  Inhibition: 93.9%
Canis familiaris [19]
  Antagonist activity: >522
Canis familiaris [20]
  Antagonist activity: >321
Rattus norvegicus [21]
  Antagonist activity: >47
Thromboxane-A synthase
  IC50: 19 nM
Rattus norvegicus [22]
  Antagonist activity: >60
Canis familiaris [23]
  Antagonist activity: >281
Rattus norvegicus [24]
  Antagonist activity: >59
Homo sapiens
  pA2: 8.43
